Data as given in ChEMBL document CHEMBL3779809, “Bioactive Enmein-Type ent-Kaurane Diterpenoids from Isodon phyllostachys” (J Nat Prod, 2016).
Calls of active or inactive are those of the source. The rule behind the calls is not given here.

Experiments:
[1] = Cytotoxicity against human HL60 cells assessed as cell viability after 48 hrs by MTS assay; assay type: functional, cell-based; settings: HL-60, 48 h
Summary of the method: (§1)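 Cells grown in RPMI-1640 or DMEM with 10% FBS at 37 °C, 5% CO2. Seeded, incubated 12 h, then exposed to a range of concentrations in triplicate for 48 h. Viability read by MTS reduction to formazan. IC50 calculated by Reed and Muench method; cis-platin positive control.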

[2] = Cytotoxicity against human SMMC7721 cells assessed as cell viability after 48 hrs by MTS assay; assay type: functional, cell-based; settings: SMMC-7721, 48 h; summary of the method: as §1
A549 [3] = test: Cytotoxicity against human A549 cells assessed as cell viability after 48 hrs by MTS assay; assay type: functional, cell-based; settings: A549, 48 h; summary of the method: as §1
MCF7 [4] = test: Cytotoxicity against human MCF7 cells assessed as cell viability after 48 hrs by MTS assay; assay type: functional, cell-based; settings: MCF7, 48 h; summary of the method: as §1
SW480 [5] = test: Cytotoxicity against human SW480 cells assessed as cell viability after 48 hrs by MTS assay; assay type: functional, cell-based; settings: SW480, 48 h; summary of the method: as §1
HL-60 = test: Cytotoxicity against human HL60 cells assessed growth inhibition at 40 uM after 48 hrs by MTS assay relative to control; assay type: functional
Summary of the method: (§2)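 Cultured in RPMI-1640 or DMEM with 10% FBS at 37 °C under 5% CO2. Cells seeded, given 12 h at 37 °C, then treated with compound at 40 μM for 48 h. Growth inhibition measured by MTS assay (formazan colorimetry).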

SMMC-7721 = test: Cytotoxicity against human SMMC7721 cells assessed growth inhibition at 40 uM after 48 hrs by MTS assay relative to control; assay type: functional; summary of the method: as §2
A549 [6] = test: Cytotoxicity against human A549 cells assessed growth inhibition at 40 uM after 48 hrs by MTS assay relative to control; assay type: functional; summary of the method: as §2
MCF7 [7] = test: Cytotoxicity against human MCF7 cells assessed growth inhibition at 40 uM after 48 hrs by MTS assay relative to control; assay type: functional; summary of the method: as §2
SW480 [8] = test: Cytotoxicity against human SW480 cells assessed growth inhibition at 40 uM after 48 hrs by MTS assay relative to control; assay type: functional; summary of the method: as §2

| Structure (SMILES) | IC50 [1] [µM] | IC50 [2] [µM] | IC50 (A549 [3]) [µM] | IC50 (MCF7 [4]) [µM] | IC50 (SW480 [5]) [µM] | growth inhibition (GI) (HL-60) | growth inhibition (GI) (SMMC-7721) | growth inhibition (GI) (A549 [6]) | growth inhibition (GI) (MCF7 [7]) | growth inhibition (GI) (SW480 [8]) |
| --- | --- | --- | --- | --- | --- | --- | --- | --- | --- | --- |
| C[C@H]1C(=O)[C@]23C[C@@H]1C[C@@H](O)[C@H]2C12CO[C@@H](O)[C@@H]1C(C)(C)CC[C@@H]2OC3=O (stereo not given in full) | > 40 | > 40 | > 40 | > 40 | > 40 | inactive | inactive | inactive | inactive | inactive |
| CO[C@@H]1O[C@@H](O)[C@@H]2C(C)(C)CC[C@@H]3OC(=O)[C@@]45C[C@H](CC[C@H]4C132)[C@@H](C)C5=O (stereo not given in full) | > 40 | > 40 | > 40 | > 40 | > 40 | inactive | inactive | inactive | inactive | inactive |
| C=C1C(=O)[C@]23C[C@@H]1C[C@@H](O)[C@H]2C12CO[C@@H](O)[C@@H]1C(C)(C)[C@@H](O)C[C@@H]2OC3=O (stereo not given in full) | > 40 | > 40 | > 40 | > 40 | > 40 | inactive | inactive | inactive | inactive | inactive |
| C[C@H]1C(=O)[C@]23C[C@@H]1CC[C@H]2C12CO[C@@H](O)[C@@H]1C(C)(C)[C@@H](O)C[C@@H]2OC3=O (stereo not given in full) | > 40 | > 40 | > 40 | > 40 | > 40 | inactive | inactive | inactive | inactive | inactive |
| COC[C@H]1C(=O)[C@]23C[C@@H]1C[C@@H](O)[C@H]2C12CO[C@@H](O)[C@@H]1C(C)(C)CC[C@@H]2OC3=O (stereo not given in full) | > 40 | > 40 | > 40 | > 40 | > 40 | inactive | inactive | inactive | inactive | inactive |
| C[C@H]1C(=O)[C@]23C[C@@H]1CC[C@H]2C12CO[C@@H](O)[C@@H]1C(C)(C)CC[C@@H]2OC3=O (stereo not given in full) | > 40 | > 40 | > 40 | > 40 | > 40 | inactive | inactive | inactive | inactive | inactive |
| C[C@H]1C(=O)[C@]23C[C@@H]1CC[C@H]2C12[C@H](O)OC[C@@H]1C(C)(C)CC[C@@H]2OC3=O (stereo not given in full) | > 40 | > 40 | > 40 | > 40 | > 40 | inactive | inactive | inactive | inactive | inactive |
| C[C@H]1C(=O)[C@]23C[C@@H]1CC[C@H]2C12[C@H](CCC(C)(C)[C@H]1CO[C@@H]2O)OC3=O (stereo not given in full) | > 40 | > 40 | > 40 | > 40 | > 40 | inactive | inactive | inactive | inactive | inactive |
| C[C@]12CC[C@@H]3OC(=O)[C@@]45C[C@H](C[C@@H](O)[C@@H]4[C@]34CO[C@H](OC1)[C@H]24)[C@@]1(CCC2=C(O1)[C@]13C[C@@H]2C[C@@H](O)[C@@H]1[C@]12CO[C@@H]4OC[C@](C)(CC[C@@H]1OC3=O)[C@@H]42)C5=O | > 40 | > 40 | > 40 | > 40 | > 40 | inactive | inactive | inactive | inactive | inactive |
| COC[C@@H]1C(=O)[C@]23C[C@@H]1C[C@@H](O)[C@H]2C12CO[C@@H](O)[C@@H]1C(C)(C)CC[C@@H]2OC3=O (stereo not given in full) | > 40 | > 40 | > 40 | > 40 | > 40 | inactive | inactive | inactive | inactive | inactive |
| C=C1[C@H]2CC[C@@H]3[C@](C2)(C(=O)O[C@H]2C[C@@H]4OC5O[C@@H](O)[C@H](C4(C)C)[C@@]523)[C@@H]1O | > 40 | > 40 | > 40 | > 40 | > 40 | inactive | inactive | inactive | inactive | inactive |
| C=C1C(=O)[C@]23C[C@@H]1C[C@@H](O)[C@H]2C12C(O)O[C@@H]4OC(O)[C@](C)(CC[C@@H]1OC3=O)[C@@H]42 (stereo not given in full) | > 40 | > 40 | > 40 | > 40 | > 40 | inactive | inactive | inactive | inactive | inactive |
| C=C1[C@H]2CC[C@H]3C45C(O)O[C@@H](OC)[C@@H]4C(C)(C)CC[C@@H]5OC(=O)[C@]3(C2)[C@@H]1O (stereo not given in full) | > 40 | > 40 | > 40 | > 40 | > 40 | inactive | inactive | inactive | inactive | inactive |
| CC1(C)[C@@H]2C[C@@H]3OC(=O)[C@@]45C[C@H](CC[C@H]4[C@]34C(O[C@@H](O)[C@H]14)O2)[C@](C)(O)C5=O | > 40 | > 40 | > 40 | > 40 | > 40 | inactive | inactive | inactive | inactive | inactive |
| CO[C@H]1O[C@@H](O)[C@@H]2C(C)(C)CC[C@@H]3OC(=O)[C@@]45C[C@H](CC[C@H]4C132)[C@@H](C)C5=O (stereo not given in full) | > 40 | > 40 | > 40 | > 40 | > 40 | inactive | inactive | inactive | inactive | inactive |
| CO[C@@H]1OC(O)C23[C@H](CCC(C)(C)[C@@H]12)OC(=O)[C@@]12C[C@H](CC[C@@H]31)[C@@H](C)C2=O (stereo not given in full) | > 40 | > 40 | > 40 | > 40 | > 40 | inactive | inactive | inactive | inactive | inactive |
| C[C@@H]1C(=O)[C@]23C[C@@H]1CC[C@H]2C12CO[C@@H](O)[C@@H]1C(C)(C)CC[C@@H]2OC3=O (stereo not given in full) | > 40 | > 40 | > 40 | > 40 | > 40 | inactive | inactive | inactive | inactive | inactive |
| C[C@H]1C(=O)[C@]23C[C@@H]1CC[C@H]2C12C(O)O[C@@H](O)[C@@H]1C(C)(C)CC[C@@H]2OC3=O (stereo not given in full) | > 40 | > 40 | > 40 | > 40 | > 40 | inactive | inactive | inactive | inactive | inactive |
| C=C1[C@H]2C[C@@H](O)[C@H]3C45CO[C@@H]6OC[C@](C)(CC[C@@H]4OC(=O)[C@]3(C2)[C@@H]1O)[C@@H]65 (stereo not given in full) | > 40 | > 40 | > 40 | > 40 | > 40 | inactive | inactive | inactive | inactive | inactive |
